From PubChem
T cruzi growth-1: blocks T. cruzi growth in NIH3T3 culture; T. cruzi beta-gal in NIH3T3, GalScreen luminescence, 90 h; inhibition, % at 8.34 µM; actives 5.9% (n = 77,000); AID 624255;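 active = mean inhibition above about 93%, with at least 55% of replicates each passing it, limit read from the data, passing the limit was not always enough; inconclusive = only one of those two conditions holds; inactive = neither condition holds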
GASC1 inh: inhibitors of human demethylase GASC-1 KDM4C; Q9H3R0; GST-KDM4C 2-372, H3K9me3 peptide, LANCE TR-FRET; inhibition, % at 12.5 µM; actives 0.15% (n = 96,000); AID 720574;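 active = mean replicate inhibition above about 25%, with at least 55% of replicates also reaching it, limit read from the data, passing the limit was not always enough; inconclusive = only one of those two conditions met; inactive = neither condition met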
Target sequence (Q9H3R0 2-372 limits assumed): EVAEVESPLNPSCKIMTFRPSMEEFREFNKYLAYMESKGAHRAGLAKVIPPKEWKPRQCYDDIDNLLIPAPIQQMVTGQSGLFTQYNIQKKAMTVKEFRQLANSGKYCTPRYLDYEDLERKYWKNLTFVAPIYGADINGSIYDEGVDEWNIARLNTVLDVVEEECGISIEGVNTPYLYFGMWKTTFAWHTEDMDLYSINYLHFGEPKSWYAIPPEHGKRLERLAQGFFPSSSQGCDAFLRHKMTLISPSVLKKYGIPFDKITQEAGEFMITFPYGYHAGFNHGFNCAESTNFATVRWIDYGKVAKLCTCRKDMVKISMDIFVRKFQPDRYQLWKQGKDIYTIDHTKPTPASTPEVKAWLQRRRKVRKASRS
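System: N-terminal GST-fused human GASC-1 (KDM4C) fragment, residues 2-372; amount: enzyme final amount 10 nM; incubation: reaction 30 min RT, detection step 1 h RT; medium: HEPES buffer, pH 7.5, plus ascorbate; technique: LANCE TR-FRET, Eu antibody, ULight-streptavidin, EDTA, ex 340 nm, em 618/671 nm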
IDH1 R132H inh: inhibitors of human IDH1 R132H; O75874; IDH1 R132H reductase, diaphorase/resazurin fluorescence, 60 min; inhibition, % at 10 µM; actives 0.18% (n = 70,000); in the data active = inhibition above about 34%; inconclusive = no clear call, values can overlap the other calls; inactive = below about 11%;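 note: 0% = DMSO and 100% = no enzyme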
T cruzi growth-2: Trypanosoma cruzi proliferation inhibition | T. cruzi beta-gal in NIH3T3, GalScreen luminescence, 90 h | inhibition, % at 8.35 µM | shares compounds with T cruzi growth-1 | AID 651739 | actives 72% (n = 5,600);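 active = mean replicate inhibition above about 95% and at least 55% of replicates individually reaching it, limit read from the data; inconclusive = only one of the two criteria is met; inactive = neither criterion is met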
T cruzi growth-3: Trypanosoma cruzi proliferation inhibition. shares compounds with T cruzi growth-1. T. cruzi beta-gal in NIH3T3, GalScreen luminescence, 90 h. inhibition, % at 2.09 µM. actives 21% (n = 5,600);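 active = mean inhibition above about 95%, with at least 55% of replicates also reaching it, limit read from the data; inconclusive = meets just one of the two conditions; inactive = meets neither condition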;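 note: plate controls were neutral control median for no effect and positive control median for full effect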
3T3 cytotox: cytotoxicity in mouse NIH/3T3 fibroblasts; NIH/3T3 viability, CellTiter-Glo ATP luminescence, 90 h; shares compounds with T cruzi growth-1; cytotoxicity (signal decrease), % at 8.35 µM; actives 14% (n = 5,600);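 active = mean signal decrease across replicates above about 35% based on untreated-well scatter, with enough replicates individually passing, limit read from the data; inconclusive = no rule stated though some were filed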;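 note: 0% = median of neutral control wells and 100% = median of positive control wells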
NIH3T3 tox 2: kills mouse NIH/3T3 fibroblasts; AID 651744; inhibition, % at 24.9 µM; shares compounds with T cruzi growth-1; NIH/3T3 viability, CellTiter-Glo ATP luminescence, 90 h; actives 56% (n = 5,600);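 active = mean loss of cell viability signal at or above a set limit, and enough replicates individually reaching it; inconclusive = meets only the mean limit or only the replicate share; inactive = meets neither condition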;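 note: 0% = median of neutral control wells and 100% = median of positive control wells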
Active calls of the source: *; ? = inconclusive; · = no result given; + = active, no number. This excerpt belongs to a sample that is enriched for hits.

SMILES	T cruzi growth-1	GASC1 inh	IDH1 R132H inh	T cruzi growth-2	T cruzi growth-3	3T3 cytotox	NIH3T3 tox 2
COc1ccc(NC(=O)Nc2ccc3c(c2)C(=O)N([C@H](C)CO)C[C@H](C)[C@H](CN(C)S(=O)(=O)c2ccc(F)cc2)OCCCC[C@H](C)O3)cc1	?	-1	·	103*	58	2	7
C[C@H](CO)N1C[C@H](C)[C@@H](CN(C)Cc2ccccn2)Oc2ncc(C#CCC3CCCC3)cc2C1=O	89	·	-1	·	·	·	·
N#C[C@H]1[C@H](c2ccc(C3=CCCC3)cc2)[C@H](CO)N1c1nc(-c2ccccc2)cs1	57	-6	·	·	·	·	·
CO[C@H](CN(C)S(=O)(=O)c1cccc(Cl)c1)[C@H](C)CN([C@H](C)CO)S(=O)(=O)c1ccc(Cl)cc1	?	-2	0	99*	20	47*	68*
COc1ccc2c3c(n(C)c2c1)[C@H](CO)N(C(=O)Nc1ccc(F)cc1)CC31CN(C(=O)Nc2c(C)noc2C)C1	·	-1	·	·	·	·	·
CNC[C@@H]1Oc2cc(-c3ccccc3F)ccc2S(=O)(=O)N([C@@H](C)CO)C[C@H]1C	·	-1	-1	·	·	·	·
CN(C)C(=O)c1ccc(-c2ccc([C@H]3[C@@H](CO)N4CCCCN(S(C)(=O)=O)C[C@H]34)cc2)cc1	83	0	·	·	·	·	·
C[C@@H]1CCCCO[C@H](CN(C)C(=O)Nc2cccc3ccccc23)[C@@H](C)CN([C@H](C)CO)C(=O)c2cc(NC(=O)Nc3cccc4ccccc34)ccc2O1	8	1	-4	·	·	·	·
CCC(=O)N1[C@@H]2c3ccc(/C=C/c4ccccc4)c(=O)n3C[C@H]1[C@H](CO)[C@H]2C(=O)N(C)C	51	-3	·	·	·	·	·
CNC(=O)C[C@@H]1CC[C@H]2[C@@H](COc3ccc(NC(=O)Nc4c(C)noc4C)cc3C(=O)N2C)O1	3	5	·	·	·	·	·
CCCN(C)C[C@@H]1OCCCC[C@@H](C)Oc2ccc(NC(=O)Nc3ccc(C(F)(F)F)cc3)cc2C(=O)N([C@H](C)CO)C[C@@H]1C	100*	-2	·	107*	86	26	39*
C[C@@H]1CCCCO[C@@H](CN(C)C(=O)C2CCCCC2)[C@@H](C)CN([C@H](C)CO)C(=O)c2cc(NC(=O)Nc3ccc(C(F)(F)F)cc3)ccc2O1	117*	20	·	87	63	30	26*
COc1ccccc1C#Cc1ccc([C@H]2[C@@H](C#N)N(C(=O)C3CC3)[C@@H]2CO)cc1	97*	0	·	101*	107*	30	50*
COCC(=O)Nc1ccc2c(c1)[C@H]1C[C@@H](CC(=O)NCc3ccccn3)O[C@H](CO)[C@H]1O2	8	0	0	·	·	·	·
OC[C@H]1[C@H](c2ccc(C#Cc3ccccc3)cc2)[C@@H]2CN(CC3CCOCC3)CCCCN12	?	-1	·	106*	56	31	106*
O=C(c1ccccc1)N1CC[C@@H]2[C@H](CO)Nc3ccc(C#Cc4cccc(F)c4)cc3[C@@H]21	46	-2	·	·	·	·	·
C[C@@H]1CN([C@H](C)CO)S(=O)(=O)c2ccc(C#CC3CCCC3)cc2O[C@H]1CN(C)C(=O)Cc1ccccc1	113*	1	-5	106*	68	3	105*
C[C@@H]1CN([C@@H](C)CO)C(=O)c2cccc(NC(=O)CCCCCC(=O)Nc3ccccc3N)c2O[C@H]1CN(C)Cc1ccc2c(c1)OCO2	·	0	0	·	·	·	·
OC[C@@H]1Nc2ccc(-c3ccccc3)cc2[C@H]2[C@@H]1CCN2Cc1ccc(F)cc1	105*	0	·	104*	111*	12	103*
COc1cc([N+](=O)[O-])ccc1NC(=O)CN(C)S(=O)(=O)c1ccc2ccccc2c1	·	·	0	·	·	·	·
Cc1ccc(S(=O)(=O)N(C)C[C@@H]2Oc3cc(C4=CCCC4)ccc3S(=O)(=O)N([C@@H](C)CO)C[C@H]2C)cc1	·	0	0	·	·	·	·
COc1ccc(Cl)cc1N(CC(=O)N1CCN(c2cccc(Cl)c2)CC1)S(C)(=O)=O	·	·	0	·	·	·	·
O=C(CN1CCOCC1)N1CCCCN2[C@@H](CO)[C@@H](c3ccc(C#Cc4ccccc4F)cc3)[C@@H]2C1	107*	-1	·	98*	60	?	100*
C[C@@H]1CCCCO[C@@H](CN(C)Cc2ccc(C(=O)O)cc2)[C@@H](C)CN([C@@H](C)CO)C(=O)c2cc(NC(=O)Nc3ccc4c(c3)OCO4)ccc2O1	-14	3	·	·	·	·	·
CN(C)C(=O)C[C@H]1CC[C@@H]2[C@H](COC[C@H](O)CN2CC2CC2)O1	-11	-1	·	·	·	·	·
SMILES	T cruzi growth-1	GASC1 inh	IDH1 R132H inh	T cruzi growth-2	T cruzi growth-3	3T3 cytotox	NIH3T3 tox 2
COc1ccc(S(=O)(=O)N2CCCCN3[C@@H](CO)[C@@H](c4ccc(C5=CCCCC5)cc4)[C@@H]3C2)cc1	91	·	·	·	·	·	·
C[C@H](CO)N1C[C@H](C)[C@@H](CN(C)Cc2cccc(C(=O)O)c2)Oc2cc(C#CCC3CCCC3)ccc2S1(=O)=O	·	·	19	·	·	·	·
N#C[C@H]1[C@@H](c2ccc(C#CC3CC3)cc2)[C@@H](CO)N1S(=O)(=O)c1ccccc1	96*	5	·	107*	63	-7	36*
C[C@H]1CN([C@@H](C)CO)C(=O)c2cc(NC(=O)Cc3cn(C)c4ccccc34)ccc2O[C@H]1CN(C)C	·	10	-1	·	·	·	·
O=C(Nc1cc(F)ccc1F)N1CC(=O)N2[C@H](C1)[C@@H](c1ccc(/C=C/c3ccccc3)cc1)[C@@H]2CO	·	-2	·	·	·	·	·
Cc1ccc(S(=O)(=O)N(C)CC(=O)Nc2cccc(C#N)c2)cc1	·	·	0	·	·	·	·
O=C(CN1CCOCC1)N1CCCCN2[C@H](CO)[C@@H](c3ccc(C#Cc4ccccc4F)cc3)[C@H]2C1	110*	1	·	97*	-12	54*	95*
CN(C)C(=O)c1cccc(-c2ccc([C@@H]3[C@H]4CN(C(=O)CC5CC5)CC(=O)N4[C@H]3CO)cc2)c1	·	0	·	·	·	·	·
CC(C)CC#Cc1ccc2c(c1)O[C@H](CN(C)Cc1ccc3c(c1)OCO3)[C@H](C)CN([C@H](C)CO)S2(=O)=O	89	·	0	·	·	·	·
C[C@H]1CN([C@@H](C)CO)S(=O)(=O)c2ccc(C3=CCCCC3)cc2O[C@@H]1CN(C)S(=O)(=O)c1ccc(F)cc1	117*	1	2	92	108*	?	55*
O=C(Nc1ccc(F)cc1)N1CCCCN2[C@H](CO)[C@@H](c3ccc(C#Cc4ccccc4)cc3)[C@@H]2C1	73	-3	·	·	·	·	·
CC=Cc1ccc2n(c1=O)C[C@H]1[C@H](CO)[C@@H](C(=O)NCCCN(C)C)[C@@H]2N1C(=O)c1ccccc1F (mixture of isomers)	+	5	·	?	-5	9	-3
COc1cccc(NC(=O)N(C)C[C@H]2Oc3ncc(C#Cc4ccccc4)cc3C(=O)N([C@@H](C)CO)C[C@@H]2C)c1	123*	·	·	112*	110*	-35	-1
C[C@@H]1CN([C@@H](C)CO)S(=O)(=O)c2ccc(C#C[C@@H](C)O)cc2O[C@@H]1CN(C)Cc1ccccn1	9	1	·	·	·	·	·
O=S(=O)(c1ccccc1)N1CCCCN2[C@H](CO)[C@H](c3ccc(C#CC4CCCC4)cc3)[C@@H]2C1	73	1	·	·	·	·	·
